{"data": "Results collected from several papers", "target": "Mitogen-activated protein kinase kinase kinase kinase 4 (MAP4K4, Homo sapiens, UniProt O95819)", "note": "Protocols differ between the studies behind these lines."}
{"SMILES": "CCc1ccccc1C(=O)Nc1n[nH]c2c(C)c(F)c(C3C(C#N)=C(C)N(C)C(C)=C3C#N)cc12", "assay": "cell-free assay, competition with immobilised ligand", "conditions": "1 µM", "remaining binding [%]": 100}
{"SMILES": "Cc1cnc(Nc2ccc(C(=O)N3CCC(N4CCCC4)CC3)cc2)nc1-c1cc2ccccc2s1", "assay": "binding, competition with immobilised ligand", "conditions": "1 µM", "remaining binding [%]": 67}
{"SMILES": "CN(C)c1ncc(F)c(-c2cnn3ncccc23)n1", "assay": "binding", "conditions": "1 µM", "remaining binding [%]": 100}
{"SMILES": "Cc1c(C(=O)O)cc(-c2ccc(C3CCNCC3)cc2)c2ccc(-c3ccc(C(F)(F)F)cc3)cc12", "assay": "binding, competition with immobilised ligand", "conditions": "1 µM", "remaining binding [%]": 76}
{"SMILES": "COc1ccnn2ncc(-c3ccnc(N(C)C)n3)c12", "assay": "binding", "conditions": "1 µM", "remaining binding [%]": 93}
{"SMILES": "c1cncc(-c2cccc(Nc3nccc(NC4CCCCC4)n3)c2)c1", "assay": "binding, competition with immobilised ligand", "conditions": "10 µM", "remaining binding [%]": 26}
{"SMILES": "Nc1ncc2c(n1)-c1c([nH]c3ccc(C#CC4CC4)cc13)CCCC2", "assay": "binding, competition with immobilised ligand", "conditions": "1 µM", "remaining binding [%]": 90}
{"SMILES": "COc1cnc(Nc2cccc(S(N)(=O)=O)c2)nc1N1CCN(c2ccccc2)C(=O)C1", "assay": "binding, competition with immobilised ligand", "conditions": "1 µM", "remaining binding [%]": 100}
{"SMILES": "C[C@H](c1cccc(C#N)c1)n1cc(Cl)cc(C(N)=O)c1=N", "assay": "cell-free assay, competition with immobilised ligand", "conditions": "1 µM", "remaining binding [%]": 100}
{"SMILES": "O=C(NCC1CCOCC1)c1n[nH]cc1NC(=O)c1c(F)cccc1F", "assay": "binding, competition with immobilised ligand", "conditions": "1 µM", "remaining binding [%]": 91}
{"SMILES": "C[C@H]1CCN(c2nccc(-c3cnn4ncccc34)n2)C1", "assay": "binding", "conditions": "1 µM", "remaining binding [%]": 98}
{"SMILES": "O=C(NS(=O)(=O)c1ccc(NCC2CCOCC2)c([N+](=O)[O-])c1)c1ccc(N2CCN(Cc3ccc(C(F)(F)F)cc3-c3ccc(Cl)cc3)CC2)cc1Oc1cnc2[nH]ccc2c1", "assay": "cell-free assay, competition with immobilised ligand", "conditions": "1 µM", "remaining binding [%]": 95}
{"SMILES": "N[C@@H]1CCN(c2nccc(-c3cnn4ncccc34)n2)C1", "assay": "binding", "conditions": "1 µM", "remaining binding [%]": 100}
{"SMILES": "CCN1CCN(Cc2ccc(C(=O)Nc3ccc(C)c(Oc4ccc5c(c4)CC(=O)N5)c3)cc2C(F)(F)F)CC1", "assay": "binding, competition with immobilised ligand", "conditions": "1 µM", "remaining binding [%]": 88}
{"SMILES": "CN(CCCC(F)(F)F)c1nccc(-c2cnn3ncccc23)n1", "assay": "binding", "conditions": "1 µM", "remaining binding [%]": 100}
{"SMILES": "O=C1CCc2cc(Nc3cc(OC4CCOCC4)c([N+](=O)[O-])cc3Cl)ccc2N1", "assay": "cell-free assay, competition with immobilised ligand", "conditions": "1 µM", "remaining binding [%]": 100}
{"SMILES": "CN(C)c1nccc(-c2cnn3ncccc23)n1", "assay": "binding", "conditions": "1 µM", "remaining binding [%]": 87}
{"SMILES": "O=C(c1ccc(Nc2ncc(Cl)c(-c3cc4ccccc4s3)n2)cc1)N1CCC(N2CCCC2)CC1", "assay": "binding, competition with immobilised ligand", "conditions": "1 µM", "remaining binding [%]": 34}
{"SMILES": "CS(=O)(=O)NCC[C@H](NC(=O)c1cncc2c1cnn2-c1ccc(F)cc1)c1ccnc(S(C)(=O)=O)c1", "assay": "cell-free assay, competition with immobilised ligand", "conditions": "1 µM", "remaining binding [%]": 86}
{"SMILES": "O=C(c1ccc(Nc2nccc(-c3cc4ccccc4s3)n2)cc1)N1CCC(N2CCCC2)CC1", "assay": "binding, competition with immobilised ligand", "conditions": "1 µM", "remaining binding [%]": 40}
{"SMILES": "C=CC(=O)N1CCC(C(=O)NCC(=O)N2CCN(c3nc(-c4cnc(N)nc4C(F)F)nc(N4CCOCC4)n3)CC2)CC1", "assay": "binding, competition with immobilised ligand", "conditions": "1 µM", "remaining binding [%]": 80}
